Assay results collected from several papers.
Protocols differ between the studies behind these lines.
Observed: cell growth or viability

SMILES	cell line	method	tested at	time	endpoint	value
Cc1cc(Nc2ccc(C(=O)N/N=C/c3ccc(N(C)C)cc3)cc2)c2cccc(O)c2n1	Huh-7	MTT	20 µM		inhibition	69.9%
COc1ccc(NC(=O)c2c(Nc3ccccc3)sc(C(=O)NN=Cc3ccc(C)cc3)c2NC(C)=O)cc1	HepG2	SRB	0.1 µM	48 h	viability	89.2%
CCCCCCCCCCCCNC(=S)NCCCC[C@H](NS(C)(=O)=O)C(=O)N[C@H](C)C(=O)N[C@@H](CCCNC(=N)N)C(=O)N1CCOCC1	HEK-293T	MTT		72 h	EC50	> 100 µM
COc1cc([C@@H]2c3cc4c(cc3[C@@H](O[C@@H]3O[C@@H]5CO[C@@H](C)O[C@H]5[C@H](O)[C@H]3O)[C@H]3COC(=O)[C@H]23)OCO4)cc(OC)c1O	CCD-18Co	MTS		72 h	IC50	40.3 µM
Cc1cc(Nc2ccc(C(=O)N/N=C/c3ccncc3)cc2)c2cccc(O)c2n1	Huh-7	MTT	20 µM		inhibition	76.9%
CCOCCOCCOCCNC(=S)NCCCC[C@H](NS(C)(=O)=O)C(=O)N[C@@H](C)C(=O)N[C@@H](CCCNC(=N)N)C(N)=O	HEK-293T	MTT		72 h	EC50	> 100 µM
CCOC(=O)c1ccc(-n2c(N)c(C#N)c(CC#N)c(C#N)c2=O)cc1	HepG2	MTT	3.125 µM	24 h	viability	90.2%
COc1ccc(NC(=O)c2c(Nc3ccccc3)sc(C#N)c2NC(=O)CNc2ccccc2Cl)cc1	HepG2	SRB	100 µM	48 h	viability	90.3%
COc1cc(Nc2nccc(-c3cnn4nc(OC)ccc34)n2)cc(C(F)(F)F)c1	HEC-1B	ATP luminescence			IC50	> 3 µM
CCOC(=O)c1ccc(NC(=O)C2=C3C(=Nc4ccccc43)NC2=O)cc1	HepG2	MTT	12.5 µM	24 h	viability	68.1%
COc1ccc(NC(=O)c2c(Nc3ccccc3)sc(C(=O)NN=Cc3ccccc3)c2NC(C)=O)cc1	HepG2	SRB	10 µM	48 h	viability	65.3%
Cc1cc(Nc2ccc(C(=O)N/N=C/C3CCCCC3)cc2)c2cccc(O)c2n1	Huh-7	MTT	20 µM		inhibition	41.1%
C[C@@H](NC(=O)[C@H](CCCCNC(=O)C(F)(F)F)NS(C)(=O)=O)C(=O)N[C@@H](CCCNC(=N)N)C(N)=O	HEK-293T	MTT		72 h	EC50	3.68 to 46.1 µM
c1ccc(-c2csc(NCc3ncccn3)n2)nc1	Huh-7				CC50	> 40 µM
CC(C)C[C@H](NC(=O)[C@H](Cc1ccccc1)NC(=O)c1cnccn1)B(O)O	HEC-1B	ATP luminescence			IC50	0.0096 µM
Cc1c(NC(=O)c2ccc(C(C)(C)C)cc2)cccc1-c1cn(C)c(=O)c(Nc2ccc(C(=O)N3CCOCC3)cc2)n1	Ramos			48 h	GI50	> 10 µM

SMILES	cell line	method	tested at	time	endpoint	value
Cc1cc(Nc2ccc(C(=O)N/N=C/c3ccnc(Cl)c3)cc2)c2cccc(O)c2n1	Huh-7	MTT	20 µM		inhibition	32.9%
C=CC(=O)Nc1cc(-n2c(=O)ccc3cnc4ccc(-c5ccc(NS(C)(=O)=O)cc5)cc4c32)ccc1C	Ramos			48 h	GI50	1.8 µM
COc1ccc(NC(=O)c2c(Nc3ccccc3)sc(C#N)c2NC(=O)CNc2ccc(O)cc2)cc1	HepG2	SRB	100 µM	48 h	viability	53.9%
CC(=O)Oc1ccc(/C=N/NC(=O)c2ccc(Nc3cc(C)nc4c(O)cccc34)cc2)cc1	Huh-7	MTT	20 µM		inhibition	31.2%
COc1cc(N2CCC(N3CCN(C)CC3)CC2)ccc1Nc1ncc(Cl)c(Nc2ccccc2P(C)(C)=O)n1	NCI-H292	ATP luminescence		72 h	GI50	2.76 µM
COc1ccc(NC(=O)c2c(Nc3ccccc3)sc(C#N)c2NC(=O)CNc2ccccc2)cc1	HepG2	SRB	1 µM	48 h	viability	88.6%
Cc1cc(Nc2ccc(C(=O)N/N=C/c3cc4ccccc4[nH]3)cc2)c2cccc(O)c2n1	Huh-7	MTT	20 µM		inhibition	60.2%
COc1ccc(NC(=O)c2c(Nc3ccccc3)sc(C#N)c2NC(=O)CNc2ccc(OC)c(OC)c2)cc1	HepG2	SRB	1 µM	48 h	viability	83.7%
Cc1cc(Nc2ccc(C(=O)N/N=C/c3ccccc3)cc2)c2cccc(O)c2n1	Huh-7	MTT	20 µM		inhibition	32.3%
CCOC(=O)c1ccc(-n2c(C)cc(C)c(C#N)c2=O)cc1	HepG2	MTT	12.5 µM	24 h	viability	76.1%
COc1ccc(NC(=O)c2c(Nc3ccccc3)sc(C#N)c2NC(=O)CNc2ccccc2[N+](=O)[O-])cc1	HepG2	SRB	10 µM	48 h	viability	84.6%
Cc1cc(Nc2ccc(C(=O)N/N=C/c3cccs3)cc2)c2cccc(O)c2n1	Huh-7	MTT	20 µM		inhibition	42.1%
CCOC(=O)c1sc(NCc2ncccn2)nc1-c1ccccn1	Huh-7				CC50	> 40 µM
COc1ccc(NC(=O)c2c(Nc3ccccc3)sc(C#N)c2NC(=O)CNc2ccc(Cl)cc2)cc1	HepG2	SRB	10 nM	48 h	viability	86.1%
CCOC(=O)c1ccc(-n2c(C)cc(/C=C/c3ccc(OCC)cc3)c(C#N)c2=O)cc1	HepG2	MTT	25 µM	24 h	viability	72%
